In PubChem BioAssay AID2298 (NMMLSC, 2010):
pEC50, pKi: −log10 of the molar value.

The compounds below were run against Regulator of G-protein signaling 16 (Homo sapiens) (UniProt O15492) (assay: RGS16-Galphao binding modulators, SAR follow-up, biochemical, multiplexed bead flow cytometry, SAR compounds (AID 2298)). Settings: bead-based flow cytometry, AF488-Galphao binding to RGS16.
How it was run: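 material = Bead-immobilised biotinylated RGS16, multiplexed bead sets | buffer or medium = HEPES/Lubrol/BSA buffer, pH 8.0 | reagent = AlexaFluor488-labelled Galphao-GDP-AlF4 probe, 7 nM final | compound dosing = 9 concentrations, 1:3 steps | incubation = Bead–Galphao binding incubation 30–90 min, room temperature | measured by = high-throughput flow cytometry, bead-gated median green (FL1) fluorescence | read-out = four-parameter EC50 and Ki (Kd 30 nM)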

Sequence of Regulator of G-protein signaling 16 (Homo sapiens) (O15492 whole entry, looked up): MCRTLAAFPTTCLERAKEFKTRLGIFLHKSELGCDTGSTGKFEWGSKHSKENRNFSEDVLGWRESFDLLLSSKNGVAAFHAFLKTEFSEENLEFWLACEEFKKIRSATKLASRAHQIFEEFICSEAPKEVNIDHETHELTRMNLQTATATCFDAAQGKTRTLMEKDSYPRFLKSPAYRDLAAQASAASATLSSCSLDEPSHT

Row | pEC50 | Structure (SMILES)
1 | 7.54 | NS(=O)(=O)c1ccc(N/N=C/c2ccc(O)c(O)c2O)c([N+](=O)[O-])c1

Same assay, conditions: bead-based flow cytometry, AF488-Galphao binding to RGS16; measured here: Ki derived from EC50, inhibitors

Row | Structure (SMILES) | pKi
2 | NS(=O)(=O)c1ccc(N/N=C/c2ccc(O)c(O)c2O)c([N+](=O)[O-])c1 | 7.70
3 | CCN=c1scc(C)n1/N=C/c1ccc(O)c(O)c1O | 6.07
4 | CC(=O)OCCCNc1cc(Sc2nc3ccccc3s2)c2nonc2c1[N+](=O)[O-] | 6.66
5 | CC1(C)OC(=O)C(=Cc2ccc(-c3ccc(S(N)(=O)=O)cc3)o2)C(=O)O1 | 5.55
6 | O=C1C(Cl)=C(N2CCCCC2)C(=O)C(Cl)=C1c1cnc(N2CCCCC2)s1 | 7.00
7 | CN1CCN(C2=C(Cl)C(=O)C(c3cnc(N4CCCCC4)s3)=C(Cl)C2=O)CC1 | 7.70
8 | CCN(CC)S(=O)(=O)c1cccc(-c2n[nH]c(=S)n2/N=C/c2ccc(C(=O)OC)cc2)c1 | 6.12
9 | CCN(CC)S(=O)(=O)c1cccc(C(=O)N/N=C/c2ccc(O)c(O)c2O)c1 | 6.32
10 | CN=c1scc(C)n1/N=C/c1ccc(O)c(O)c1O | 6.39
11 | CC(NC(=O)c1sc2cc([N+](=O)[O-])ccc2c1Cl)C(C)(C)C (centres undefined) | 6.77

The remaining compounds from weak to strong by pKi, led by results:

Row | pKi | Structure (SMILES)
12 | 5.37 | CCC(=O)NC(c1ccc(C)cc1)c1cc([N+](=O)[O-])c2cccnc2c1O (centres undefined)
13 | 5.94 | Cc1cccc(N2CCN(C(=O)COc3nsc4nc(C)cc(C)c34)CC2C)c1 (centres undefined)
14 | 5.94 | COC(=O)CCC(=O)Nc1sc(C)c(C)c1C(N)=O
15 | 6.17 | O=C(Cc1csc(N2CCOCC2)n1)N/N=C/c1ccc(O)c(O)c1O
16 | 6.24 | CCOC(=O)c1sc(NC(=O)CSc2nnc(Cc3ccccc3)o2)c(C#N)c1C
17 | 6.48 | Cc1[nH]n(-c2ccccc2)c(=S)c1C=NCCCN=Cc1c(C)[nH]n(-c2ccccc2)c1=S
18 | 6.57 | O=C(NCCCN1CCOCC1)c1sc2cc([N+](=O)[O-])ccc2c1Cl
19 | 6.92 | COc1ccc(C2=CC(=O)C=CC2=O)cc1
20 | 7.05 | O=C(COc1ccccc1C(=O)N/N=C/c1ccc(O)c(O)c1)N/N=C/c1ccc(O)c(O)c1
21 | 7.05 | Cc1cccc(N2CCN(C(=O)Cn3sc4nc(C)cc(C)c4c3=O)CC2C)c1 (centres undefined)
22 | 7.40 | Cc1cc(Cl)ccc1N=c1ssnc1Cl
23 | 7.40 | Cc1[nH]n(-c2ccccc2)c(=S)c1C=Nc1cccc([N+](=O)[O-])c1
24 | 7.70 | O=c1c2ccccc2sn1-c1ccc(S(=O)(=O)N2CCCC2)cc1
